The species named for the first test is Homo sapiens. As to the kind of experiment: In vitro ability to cause dose dependent inhibition of arachidonic acid (AA) conversion to thromboxane A2 (TXA2 ). The test is classed as functional. To be noted: read-out: I50. The method in brief: (§1)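 Compound incubated with platelet lysate at several concentrations. Read-out is inhibition of arachidonic acid conversion to TXA2, measured as TXB2 production, and to PGE2. The value is given as I50.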
Consider `CCCCCCOC[C@@H]1C2CCC(O2)[C@H]1C/C=C\CCCC(=O)O` (stereo in doubt; 1), for which the IC50 was found to be 6.3 µM.

For another test, the species on record is Homo sapiens. The experiment in a line: In vitro ability to cause dose dependent inhibition of arachidonic acid (AA) conversion to PGE-2. The test is classed as functional. To be noted: Homo sapiens; read-out: I50. The method in brief:
as §1
In the case of `CCCCCCOC[C@@H]1C2CCC(O2)[C@H]1C/C=C\CCCC(=O)O` (stereo in doubt; 1), the IC50 was 3.8 µM.

The same test, now with this note: read-out: I50.
Turning to `CCCCCCOC[C@@H]1C2CCC(O2)[C@H]1C/C=C\CCCC(=O)O` (stereo in doubt; 1), the IC50 was found to be 6.3 µM.

The species named for a further test is Homo sapiens. As to the kind of experiment: In vitro ability to inhibit arachidonic acid induced platelet aggregation (AAIPA) of human platelet-rich plasma (PRP). The test is classed as functional.
Details: not given
An outline of the steps: (§2)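 Aggregation of human platelet-rich plasma triggered with arachidonic acid at 800 μM. The method follows an earlier report, and the value is given as I50.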
Broadly, the AC50 is the concentration giving half of the maximal activity seen. Read a high AC50 as activity only at high concentration. `CCCC[C@@H](O)/C=C/C1C2CCC(O2)C1C/C=C\CCCC(=O)O` (stereo partly drawn): the concentration at half-maximal activity (AC50) was 2.5 µM.

For a further test, the species on record is Homo sapiens. As to the kind of experiment: In vitro inhibition of arachidonic acid induced platelet aggregation of human platelet-rich plasma. The test is classed as functional. As to conditions: Homo sapiens, Plasma; read-out: I50. An outline of the steps: as §2
On to `CCCCCCCO[C@@H]1C2CCC(O2)[C@@H]1C/C=C\CCCC(=O)O` (stereo partly drawn), for which the IC50 is 340 µM.

In the case of `CCCCCCOCC1C2CCC(O2)C1CCCCCCC(=O)O` (stereo not drawn), the IC50 was determined as 0.2 µM.

Take `COCC1C2CCC(O2)C1C/C=C\CCCC(=O)O` (stereo not drawn): the IC50 is 22 µM.

As to `CCCCC(C)COCC1C2CCC(O2)C1C/C=C\CCCC(=O)O` (stereo not drawn), the IC50 is 7.4 µM.

In the case of `CCC/C=C\COCC1C2CCC(O2)C1C/C=C\CCCC(=O)O` (stereo not drawn), the IC50 came to 3.3 µM.

Take `O=C(O)CCC/C=C\CC1C2CCC(O2)C1COCCCc1ccccc1` (stereo not drawn): the IC50 was determined as 26 µM.

Turning to `O=C(O)CCCCC1CC2C3CCC(O3)C2CO1` (stereo not drawn), the IC50 was more than 1000 µM.

For the molecule `CCC/C=C/COCC1C2CCC(O2)C1C/C=C\CCCC(=O)O` (stereo not drawn), the IC50 is 0.3 µM.

As for `O=C(O)CCC/C=C\CC1C2CCC(O2)C1COCC1CCCCC1` (stereo not drawn), the IC50 turned out to be 165 µM.

For `CC(=O)Oc1ccccc1C(=O)O` [ASPIRIN], the IC50 is 185 µM.

Consider `COc1ccc2c(c1)c(CC(=O)O)c(C)n2C(=O)c1ccc(Cl)cc1` [INDOMETHACIN], for which the IC50 came to 4 µM.

In the case of `CCCCCOCCC1C2CCC(O2)C1C/C=C\CCCC(=O)O` (stereo not drawn), the IC50 is 105 µM.

With `CCCCC[C@H](O)/C=C/[C@H]1C2CCC(O2)[C@@H]1C/C=C\CCCC(=O)O` (stereo partly drawn), the IC50 turned out to be 0.3 µM.

For `CCCCCCCO[C@H]1C2CCC(O2)[C@@H]1C/C=C\CCCC(=O)O` (stereo partly drawn), the IC50 was determined as 120 µM.

`CC/C=C/CCOCC1C2CCC(O2)C1C/C=C\CCCC(=O)O` (stereo not drawn): the IC50 was determined as 0.5 µM.

As for `CCCCCCOC(C)C1C2CCC(O2)C1CC=CCCCC(=O)O` (stereo not drawn), the IC50 stood at 14 µM.

Turning to `CCCC#CCOCC1C2CCC(O2)C1C/C=C\CCCC(=O)O` (stereo not drawn), the IC50 came out at 0.2 µM.

As for `C=CCOCC1C2CCC(O2)C1C/C=C\CCCC(=O)O` (stereo not drawn), the IC50 turned out to be 6 µM.

Regarding `CCCCCCCCOCC1C2CCC(O2)C1C/C=C\CCCC(=O)O` (stereo not drawn), the IC50 came to 32 µM.

Staying with this test, now noted: read-out: I50.
With `CCCCCCOC[C@@H]1C2CCC(O2)[C@H]1C/C=C\CCCC(=O)O` (stereo in doubt; 1), the IC50 stood at 0.5 µM.

Take `CCCCCCOC[C@@H]1C2CCC(O2)[C@H]1C/C=C\CCCC(=O)O` (stereo in doubt; 11): the IC50 is 18 µM.

For the molecule `CCCCCCOC[C@@H]1C2CCC(O2)[C@@H]1C/C=C\CCCC(=O)O` (stereo in doubt; 10), the IC50 was 10 µM.

As to `CCCCCCOC[C@@H]1C2CCC(O2)[C@H]1C/C=C\CCCC(=O)O` (stereo in doubt; 9), the IC50 is 25 µM.

`CCCCCCOC[C@@H]1C2CCC(O2)[C@@H]1C/C=C\CCCC(=O)O` (single isomer, unassigned; (-)): the IC50 was found to be 38.5 µM.

Take `CCCCCC(C)OCC1C2CCC(O2)C1C/C=C\CCCC(=O)O` (stereo in doubt; form 2): the IC50 came out at 3.2 µM.

With `CCCCCC(C)OCC1C2CCC(O2)C1C/C=C\CCCC(=O)O` (stereo in doubt; form 1), the IC50 is 23 µM.

Another test is filed under the species Homo sapiens. The experiment in a line: In vitro ability to inhibit adenosine diphosphate induced platelet aggregation (ADPIPA) of human platelet-rich plasma (PRP). As to conditions: read-out: I50. The test is classed as functional.
In the case of `CCCCCCOC[C@@H]1C2CCC(O2)[C@H]1C/C=C\CCCC(=O)O` (stereo in doubt; 1), the IC50 is more than 1000 µM.

On to `CCCCC[C@H](O)/C=C/[C@@H]1C2CCC(O2)[C@@H]1C/C=C\CCCC(=O)O` (stereo partly drawn), for which the IC50 came out at 300 µM.

The next test is filed under the species Homo sapiens. As to the kind of experiment: In vitro ability to inhibit adenosine diphosphate induced platelet aggregation (ADPIPA) of human platelet-rich plasma (PRP), and I50 value was reported from single determination. The test is classed as functional, organism-based. As to conditions: read-out: I50.
With `CCCCC[C@H](O)/C=C/[C@H]1C2CCC(O2)[C@@H]1C/C=C\CCCC(=O)O` (stereo partly drawn), the IC50 stood at 1.6 µM.

The record behind these values is ChEMBL document CHEMBL1123449, “9,11-Epoxy-9-homo-14-oxaprosta-5-enoic acid derivatives. Novel inhibitors of fatty acid cyclooxygenase” (J Med Chem, 1986).
